In the library only some 1.6% were active in any assay of this set; here they are far more common.
NR2E3 ag-1: agonists of human NR2E3 nuclear receptor; CHO-S Gal4-NCOR/VP16-NR2E3 two-hybrid, luciferase; 360,000 tested, 0.35% active; Q9Y5X4; AID 602229; inhibition of corepressor binding, % at 3.98 µM;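 active = inhibition above the mean of all tested compounds plus 3 SD, cut at about 70% in these data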;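 note: higher means lower luciferase signal from less NR2E3 corepressor binding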
NR1D1 modulator: modulates human Rev-erb alpha binding to DNA | P20393 | Rev-erbα–FITC-DNA binding, fluorescence polarization, 90 min | activity, % at 10 µM | 370,000 tested, 0.79% active | AID 1259318;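 active = activity above about 14%, limit read from the data; passing the limit was not always enough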
VLA-4 inh: inhibition in a human VLA-4 binding assay. P13612. VLA-4 expressing cells, ligand binding flow cytometry. inhibition, % (about 7 µM as worked out from the volumes in the protocol). 330,000 tested, 0.2% active; in the data active = inhibition above about 50%
PG9 Ab binder: small molecules binding HIV-1 gp120 antibody PG9 | TR-FRET gp120-PG9 antibody binding | inhibition, % at 6.7 µM | 360,000 tested, 0.43% active; in the data active = inhibition above about 8.5%
NR2E3 ag-2: agonists of human nuclear receptor NR2E3; Q9Y5X4; GST-NR2E3/biotin-RetCOR TR-FRET, 1536-well; inhibition of corepressor binding, % at 4.78 µM; 320,000 tested, 0.12% active;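 active = percent inhibition above the cutoff of mean plus 3 SD of all tested compounds, set per screening campaign, cut at about 20% in these data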
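Test system: GST-NR2E3 and biotin-RetCOR proteins | Quantity: 1.35 nM GST-tagged NR2E3 final | Medium: Tris pH 7.5 | Also added: 7 nM biotin-RetCOR | Dosing: Compound at 4.8 µM, single dose | Timing: 5 h at 4 °C | Detection: Time-resolved FRET | Read-out basis: Percent inhibition | Benchmarks: Biotin wells as high control, 0.6% DMSO wells as low control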
NR2E3 ag confirm-1: confirmation of human NR2E3 nuclear receptor agonists. shares compounds with NR2E3 ag-2. cell-free NR2E3 corepressor release, TR-FRET, 5 h. activation (reported as inhibition), % at 3.98 µM. 360 tested, 39% active. AID 2379; in the data active = activation above about 20%
PPARg-NCOR2 ag: releases PPARgamma from NCOR2 in NR2E3 counter-screen; shares compounds with NR2E3 ag-2; TR-FRET PPARg-NCOR2 coregulator interaction, biochemical; inhibition, % at 3.98 µM; 360 tested, 45% active; AID 504787; in the data active = inhibition above about 20%
NR2E3 ag confirm-2: NR2E3 agonism confirmed in two-hybrid assay. inhibition, % at 3.98 µM. shares compounds with NR2E3 ag-1. CHO-S mammalian two-hybrid NR2E3-NCOR, luciferase luminescence. AID 624378. 2,300 tested, 51% active;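 active = average inhibition above a cutoff equal to the mean inhibition of all tested compounds plus one SD, cut at about 70% in these data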
GAL4-VP16 luc: counter-screen for NR2E3 agonists: GAL4-VP16 reporter inhibitors | CHO-S GAL4-VP16 luciferase reporter, luminescence | 2,300 tested, 29% active | shares compounds with NR2E3 ag-1 | AID 624379 | inhibition, % at 3.98 µM;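 active = mean inhibition above a cutoff equal to the average over all tested compounds plus one standard deviation, cut at about 70% in these data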;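 note: luciferase from a UAS reporter driven by GAL4-VP16 transactivation; higher means less reporter light so more repression of VP16 activity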
PG9 binder conf: confirmation of small molecules binding HIV-1 gp120 antibody PG9. 1,500 tested, 90% active. shares compounds with PG9 Ab binder. AID 651571. TR-FRET PG9 antibody binding, biochemical. inhibition, % at 6.7 µM; in the data active = inhibition above about 9%
PGV04 counter: binds control antibody PGV04 in PG9 binder counter-screen. shares compounds with PG9 Ab binder. AID 651604. 1,500 tested, 95% active. TR-FRET PGV04 antibody-gp120 binding, biochemical. inhibition, % at 6.7 µM; in the data active = inhibition above about 9.5%
Of the large screens only hits and unclear results are named; the others gave an inactive call (follow-up assays come after a bar, where shown).

Cc1cc(C2C(C#N)=C(N)SC(N)=C2C#N)c(C)s1	NR2E3 ag-2 24 (no result: NR1D1 modulator, PG9 Ab binder) | NR2E3 ag confirm-1 inactive | PPARg-NCOR2 ag 38
O=C(NNc1ccccc1)C(=O)NNS(=O)(=O)c1ccc([N+](=O)[O-])cc1	none | NR2E3 ag confirm-2 inactive | GAL4-VP16 luc inactive
COc1cccc(C2C(C(=O)c3cc4ccccc4o3)=C(O)C(=O)N2c2cc(C)on2)c1 (centres undefined)	PG9 Ab binder 20, NR2E3 ag-2 27 | NR2E3 ag confirm-1 26 | PPARg-NCOR2 ag 26 | PG9 binder conf 17 | PGV04 counter 25
COc1ccc(OC)c(S(=O)(=O)Nc2ccc(C(N)=O)cc2)c1	none
CN(C)C(=O)c1ccc(NC(=O)COC(=O)CCN=C2NS(=O)(=O)c3ccccc32)cc1	none (no result: VLA-4 inh, NR2E3 ag-2)
COc1cc(OC)c(C(=O)NCc2cccnc2)cc1OC	none
CCCc1cc(CNC(=O)C2CCC(=O)N(Cc3ccccc3F)C2)on1 (centres undefined)	none
c1ccc(CCNc2ncnc3c2nnn3Cc2ccccc2)cc1	NR2E3 ag-2 22 | NR2E3 ag confirm-1 inactive | PPARg-NCOR2 ag inactive
C=CCn1c(SCC(=O)Nc2cccc(S(N)(=O)=O)c2)nnc1C1CCCCC1	NR2E3 ag-2 42 | NR2E3 ag confirm-1 inactive | PPARg-NCOR2 ag inactive
COc1ccccc1C1C(C(=O)c2cc3ccccc3o2)=C(O)C(=O)N1c1cc(C)on1 (centres undefined)	PG9 Ab binder 10, NR2E3 ag-2 22 | NR2E3 ag confirm-1 20 | PPARg-NCOR2 ag inactive | PG9 binder conf 18 | PGV04 counter 32
Clc1ccccc1C(c1ccccc1)(c1ccccc1)n1ccnc1	none (no result: NR1D1 modulator) | NR2E3 ag confirm-2 inactive | GAL4-VP16 luc inactive
Cc1onc(-c2ccccc2Cl)c1C(=O)Nc1nnc(-c2ccc(Br)cc2)s1	PG9 Ab binder 27, NR2E3 ag-2 22 | NR2E3 ag confirm-1 inactive | PPARg-NCOR2 ag inactive | PG9 binder conf 31 | PGV04 counter 49
Nc1ccc2nc(-c3ccc(-c4nc5ccc(N)cc5[nH]4)cc3)[nH]c2c1	NR2E3 ag-2 24 (no result: NR2E3 ag-1) | NR2E3 ag confirm-1 inactive | PPARg-NCOR2 ag inactive
COc1ccc(CNC(=O)c2ccc(Cl)c(S(=O)(=O)N3CCOCC3)c2)cc1OC	none (no result: NR1D1 modulator, PG9 Ab binder) | NR2E3 ag confirm-2 inactive | GAL4-VP16 luc inactive
COc1ccc(CCn2c(C)nc3c(c(=O)c4ccccc4n3C)c2=O)cc1	none
O=C1C=C(N2CCOCC2)c2ccccc2C1=O	NR2E3 ag-2 33 | NR2E3 ag confirm-1 38 | PPARg-NCOR2 ag 65
CCSc1nnc(NC(=O)CCc2ccccc2)s1	NR2E3 ag-2 40 | NR2E3 ag confirm-1 inactive | PPARg-NCOR2 ag inactive
CC1=CCC(C(=O)O)C(C(=O)Nc2ccc(-c3nc4ccc(C)cc4s3)cc2)C1 (centres undefined)	none | NR2E3 ag confirm-2 inactive | GAL4-VP16 luc inactive
Cc1ccc(N2CSC3=C(C#N)C(c4cccs4)CC(=O)N3C2)cc1 (centres undefined)	NR2E3 ag-2 24 | NR2E3 ag confirm-1 inactive | PPARg-NCOR2 ag inactive
c1ccc2c(c1)-c1cccc3c1c-2cc1ccccc13	NR2E3 ag-2 25 (no result: NR2E3 ag-1, NR1D1 modulator, PG9 Ab binder) | NR2E3 ag confirm-1 inactive | PPARg-NCOR2 ag inactive
Cc1c(Cc2ccccc2)sc(/N=C/c2ccc3ccccc3c2)c1C(N)=O	none (no result: NR1D1 modulator, PG9 Ab binder)
O=C1c2cccnc2C(=O)N1Cc1ccc(F)cc1S(=O)(=O)NCc1ccco1	none
Cn1nc(-c2ccccn2)nc2c(=O)n(C)c(=O)nc1-2	NR2E3 ag-1 107, NR2E3 ag-2 41 | NR2E3 ag confirm-1 33 | PPARg-NCOR2 ag 57 | NR2E3 ag confirm-2 inactive | GAL4-VP16 luc inactive
CCc1c(C(=O)Nc2ccccc2)c(C)[nH]c(=S)c1C#N	NR2E3 ag-2 30 | NR2E3 ag confirm-1 inactive | PPARg-NCOR2 ag inactive
CCCCc1ccc(C2C(C#N)=C(N)SC(N)=C2C#N)s1	NR2E3 ag-2 42 (no result: NR2E3 ag-1, NR1D1 modulator, PG9 Ab binder) | NR2E3 ag confirm-1 inactive | PPARg-NCOR2 ag inactive
CC1(C)Cc2c(c(-c3ccccc3)nc3sc4c(=O)[nH]c(=S)[nH]c4c23)CO1	NR2E3 ag-2 20 (no result: NR2E3 ag-1, NR1D1 modulator, PG9 Ab binder) | NR2E3 ag confirm-1 inactive | PPARg-NCOR2 ag inactive
COC(=O)[C@]12C[C@H](CC(=O)N3CCSCC3)C(=O)N(Cc3cccc4ccccc34)C1=C[C@H](C1CCCC1)O[C@@H]2C	none (no result: NR2E3 ag-1, VLA-4 inh, PG9 Ab binder, NR2E3 ag-2)
C#CCn1c(=NC(=O)CSC(C)=O)sc2cc(F)ccc21	NR2E3 ag-2 27 (no result: NR1D1 modulator, PG9 Ab binder) | NR2E3 ag confirm-1 inactive | PPARg-NCOR2 ag 20
COC(=O)c1c(NC(=O)c2ccccc2N(C)S(=O)(=O)c2ccccc2)sc2c1CCCC2	none (no result: VLA-4 inh, NR2E3 ag-2)
CCCOc1ccc(C2C(C(=O)c3ccc(C)o3)=C(O)C(=O)N2Cc2ccco2)cc1OCC (centres undefined)	NR2E3 ag-2 24 | NR2E3 ag confirm-1 inactive | PPARg-NCOR2 ag inactive
CC(C)(C)c1ccc(-n2ncc3c2CCCC3NC(=O)CCN2CCCO2)cc1 (centres undefined)	none | NR2E3 ag confirm-2 inactive | GAL4-VP16 luc inactive
COCCCNC(=O)C[C@H]1C[C@@]2(C(=O)OC)C(=C[C@H](C(C)C)O[C@@H]2C2CC2)N(CCC2=CCCCC2)C1=O	none (no result: NR2E3 ag-1, VLA-4 inh, PG9 Ab binder, NR2E3 ag-2)
Fc1ccccc1-c1cc2ncccc2cn1	none
Cc1ccc(OCc2nnc(NC(=O)c3cccnc3)s2)cc1	none
CN(C(=O)c1ccc(NC(=O)Cc2ccc(NC(=O)C3CCN(C(=O)c4ccccc4)CC3)cc2)cc1)C1CC1	NR2E3 ag-2 21 | NR2E3 ag confirm-1 inactive | PPARg-NCOR2 ag inactive

From PubChem
